# Compounds with a hit are over-represented: about 1.4% of the library has one in this group of screens.
# MOR-DOR inv ag = inverse agonist of human OPRM1-OPRD1 heterodimerization | P35372+P41143 | cell-based MOR-DOR heterodimer luminescence, inverse agonism | inhibition, % at 9.3 µM | 340,000 tested, 0.21% active; in the data active means inhibition above about 22%, passing the limit was not always enough;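 further: 0% = cells with DMSO and 100% = wells without cells with DMSO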
# MOR-DOR ag = agonists of human mu-delta opioid receptor heterodimerization; P35372+P41143; cells, OPRM1-OPRD1 heterodimerization, luminescence; activation, % at 9.3 µM; 340,000 tested, 0.3% active; AID 504326; in the data active means activation above about 18%;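 further: 0% = vehicle-treated cells and 100% = reference agonist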
# HTR5A inv ctr = HTR5A inverse agonism, opioid heterodimer counter-screen; HTR5A cell line, luminescence; inhibition, % at 9.3 µM; 340,000 tested, 0.083% active; P47898; in the data active means inhibition mostly above about 23%, no sharp cut-off; inactive means mostly below about 18%;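 further: 0% = cells with DMSO and 100% = no-cell wells with DMSO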
# HTR5A ag ctr = activates human HTR5A in OPRM1-OPRD1 agonist counter-screen; 340,000 tested, 0.61% active; P47898; HTR5A agonist assay, luminescence, cell-based; activation, % at 9.3 µM; in the data active means activation mostly above about 9.5%, no sharp cut-off; inactive means mostly below about 7.6%;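 further: 0% = cells with vehicle only and 100% = reference agonist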
# Lipid droplet = modulators of hepatic lipid droplet formation | AML12 mouse hepatocytes, oleate lipid droplets, BODIPY imaging | inhibition, % at 6.5 µM | 240,000 tested, 0.4% active;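 active means lipid droplet intensity inhibited by at least 50%, with more than 500 cells counted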
#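 Material: mouse AML12 hepatocyte cell line, fixed after treatment; Timing: compound with oleate, overnight; Technique: high-content imaging of BODIPY-stained droplets and DAPI nuclei; Probe or stimulus: oleate, 100 µM final; Dosing: compound at 6.5 µM only.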
# Lipid drop inh = confirmation of inhibitors of hepatic lipid droplet formation; 870 tested, 65% active; AML12 mouse hepatocytes, BODIPY lipid droplet imaging; droplets induced with 100 µM oleic acid; shares compounds with Lipid droplet; AID 463183; inhibition, % at 5.2 µM;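 active means inhibition of lipid droplet metric at least 50%, with more than 300 cells in each of four replicates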;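 further: plate controls were DMSO with oleic acid for no effect and 5 µM Triacsin-C for full effect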
# AML12 cytotox = AML12 hepatocyte cytotoxicity (counter-screen); shares compounds with Lipid droplet; AML12 mouse hepatocytes, DAPI nuclear morphology cytotoxicity imaging; stronger effect = higher value; cells fed 100 µM oleate overnight; z-score at 5 µM; 870 tested, 3% active; in the data active means z-score above about 6.3;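 further: compound exposure lasted overnight at 37 °C before fixation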
# AML12 tox conf = confirmation of cytotoxicity in AML12 mouse hepatocytes. AID 463219. AML12 mouse hepatocyte viability, ATP luminescence; cells loaded with 100 µM oleic acid. 530 tested, under 10 active. shares compounds with Lipid droplet. cytotoxicity, % at 50 µM;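 active means cytotoxicity above 50% in each of four replicates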;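 further: compound exposure lasted overnight at 37 °C before the ATP read; 0% = DMSO-treated cells and 100% = wells with no cells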
# * hit, by the source's call; · = no result shown.
SMILES,MOR-DOR inv ag,MOR-DOR ag,HTR5A inv ctr,HTR5A ag ctr,Lipid droplet,Lipid drop inh,AML12 cytotox,AML12 tox conf
Cc1ccc(C)c(S(=O)(=O)NNC(=O)c2sc(NS(=O)(=O)c3ccccc3)nc2C)c1,2.8,-0.5,9.6,5.0,8.5,·,·,·
C#CCOCCOCCOCCNc1nc(N2CCOCC2)nc(N2CCN(C(=O)[C@H]([C@@H](C)CC)n3cc([C@@H](N)Cc4ccc(O)cc4)nn3)CC2)n1,5.0,-0.8,-1.6,-0.7,55.0*,13.3,-0.697,·
COCC(C)n1c(COc2ccccc2F)nnc1SCC(=O)Nc1oc(C)c2c(C)n[nH]c(=O)c12 (stereo not given),21.0,-4.3,-1.0,-0.9,·,·,·,·
CS(=O)(=O)Nc1cccc(C2=NN(C(=O)CCC(=O)O)C(c3cccs3)C2)c1 (stereo not given),11.5,-2.5,2.0,-0.6,·,·,·,·
COCCNC(=S)N1CCc2cc(OC)c(OC)cc2C1COc1cc(C)cc(C)c1 (stereo not given),3.4,-0.7,14.4,4.4,61.6*,90.3*,0.581,-1.7
N/C(Cc1ccc(Cl)cc1Cl)=N\OC(=O)c1ccc(Br)o1,-78.5,14.8,-28.0,2.7,57.1*,2.0,-0.224,·
O=C(c1ccc(Cl)cc1)C1CCN(C(=O)NC2CCCCC2)CC1,-1.6,0.3,-11.8,-1.0,70.3*,85.2*,-0.188,10.2
Cn1ncc2c(=O)[nH]c(N)nc21,5.8,-1.1,8.1,-2.1,·,·,·,·
Cc1ccc(C)c(N2CCN(C(=O)CCCOc3cc(=O)n(C)c4ccccc34)CC2)c1,4.2,-0.8,23.5,3.0,·,·,·,·
CCOc1ccc(CCNC(=O)CN2C(=O)NC(CCSC)C2=O)cc1OCC (stereo not given),13.5,-2.6,11.3,-4.6,85.1*,99.6*,0.328,13.9
COc1ccc(NC(=O)c2sccc2C)cn1,-2.0,0.4,2.9,-3.9,60.4*,0.6,-0.172,·
COc1ccc(CN(C)C(=O)COC(=O)c2ccc(-c3ccccc3)cc2)c(OC)c1OC,-13.3,2.0,-8.9,1.1,·,·,·,·
CC1(c2ccc(Cl)cc2Cl)NC(=O)N(CC(=O)Nc2ccc3[nH]c(=O)[nH]c3c2)C1=O (stereo not given),2.6,-0.4,7.7,-2.8,·,·,·,·
CCCN1C(=O)/C(=C\C=C2\N(CC)c3ccccc3C2(C)C)SC1=S,10.5,-2.0,19.8,-8.0,111.2*,114.7*,0.188,8.4
O=C(COc1ccc2c3c(c(=O)oc2c1)CCC3)NCCCN1CCCC1=O,12.0,-2.4,10.9,-2.3,-0.7,·,·,·
COc1ccc(C)cc1NC(=O)Nc1ccc(C(=O)N2CCCC2)cc1,3.0,-0.6,0.3,6.5,69.5*,95.1*,0.296,28.5
Cc1ccc(C(=O)NCC(c2ccc(F)cc2)N2CCOCC2)cc1S(=O)(=O)N1CCOCC1 (stereo not given),9.5,-2.5,-9.0,4.7,·,·,·,·
COc1ccc(O)c(/C=N/NC(=O)c2cc(=O)[nH]c3ccccc23)c1,9.5,-1.9,0.2,-7.1,19.7,·,·,·
CCOc1ccc(CCNC(=O)C(C)n2nc(C)n3c(cc4occc43)c2=O)cc1OCC (stereo not given),5.8,-1.0,5.5,-0.8,57.6*,93.5*,-0.168,7.7
Cc1ccc(C2=NC3(CCCCC3)N=C2SCC(=O)Nc2ccc3c(c2)OCCO3)cc1,-3.5,0.7,-1.4,0.5,54.2*,70.1*,-0.268,-9.0
CC1=C(C(=O)NC2CCCc3c2cnn3-c2cccc(C)c2C)OCCO1 (stereo not given),-9.7,1.8,4.5,1.9,62.8*,104.9*,-0.495,15.6
Nc1nc(-c2ccccc2)c(N=Nc2ccccc2Cl)s1,8.5,-1.8,27.8,-12.2,104.0*,114.2*,-0.574,32.2
CCOc1ccc(NC(=O)CN(C)c2ccc(S(=O)(=O)N(C(C)C)C(C)C)cn2)cc1OCC,4.2,-0.9,8.4,-1.7,52.4*,83.7*,0.0162,38.0
O=C(NNC(=O)c1cccc2ccccc12)c1ccccc1O,12.8,-2.5,-31.8,5.2,-2.4,·,·,·

# Screens: PubChem BioAssay, several laboratories
